Test results as given in PubChem BioAssay.
The source made the active and inactive calls.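 The calls were made as follows, unless noted: active = fluorescence slope after compound addition differing from the mean of all tested samples at 99.7% confidence, mostly higher but some lower; inactive = the rest.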

Columns and labels:
[1] = inhibitors of TNFa-induced NFkB p65 translocation, primary screen, imaging, HUVEC, MLSMR starter and 10KST1 sets (AID 438;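 active = inhibition above 20% together with a positive visual image hit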;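 also: compound added about 3h40 before a 20 min TNFalpha stimulation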;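 as to inhibition: signal is the nuclear over cytoplasmic p65 intensity ratio per well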); conditions: HUVEC TNFa-induced p65 nuclear translocation; cell count: measured here: nuclei count (cytotoxicity indicator), at 2.08 µM; inhibition: at 2 µM, stronger effect = higher value, 0% TNFa-plus-vehicle, 100% no-TNFa wells
[2] = inhibitors of E-selectin induction by TNFa, primary screen, imaging, HUVEC, immunofluorescence, MLSMR starter and 10KST1 sets (AID 487;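 active = visually confirmed hit in the image check and inhibition above 20%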;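 as to inhibition: signal is fraction of cell area covered by stained E-selectin grains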;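 as to nuclei count: 100% = median nuclei count of all wells on the same plate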); conditions: HUVEC TNFalpha-induced E-selectin immunofluorescence imaging, at 2 µM; inhibition: stronger effect = higher value; nuclei count: measured here: cell number, toxicity
[3] = DUSP6 inhibitors restoring Erk phosphorylation by chemical complementation, primary imaging in DUSP6-transfected HeLa (AID 609;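 active = compounds giving at least 50% inhibition in the cell-based MKP-3 phosphatase rescue imaging test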;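 as to inhibition: phospho-Erk level distribution per well compared with pooled transfected vehicle control wells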); conditions: HeLa MKP-3 transfected, phospho-Erk imaging KS statistic, at 10 µM, cells stimulated with TPA for 15 min
[4] = biological target: Dual specificity protein phosphatase 6 (Homo sapiens) (UniProt Q16828); experiment: as above; conditions: HeLa MKP-3 transfected, phospho-Erk imaging KS statistic; at 10 µM; stronger effect = higher value; cells stimulated with TPA for 15 min
[5] = biological target: Voltage-gated potassium channel subunit beta-2 (Rattus norvegicus) (UniProt P62483); experiment: KvBeta enzyme negative modulators, primary screen, biochemical, NADPH fluorescence (AID 622;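 active = fluorescence slope higher than the sample average by over 3 SD, cut at about -0.22 in these data, passing the limit was not always enough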;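 also: slope of raw intensity against log time taken from 70 to 1610 s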); conditions: recombinant KvBeta, 4-cyanobenzaldehyde reduction, at 10 µM, stronger effect = higher value
[6] = biological target: Voltage-gated potassium channel subunit beta-2 (Rattus norvegicus) (UniProt P62483); experiment: KvBeta positive modulators, primary screen, biochemical, NADPH fluorescence (AID 623;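 active = NADPH fluorescence slope more negative than the mean of all samples by about 3 SD, 99.7% confidence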;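 also: fluorescence intensity change per second fitted from 20 to 320 s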); conditions: Recombinant KvBeta, NADPH fluorescence decrease slope, 10 min; at 10 µM; stronger effect = lower value
[7] = biological target: Muscarinic acetylcholine receptor M4 (Homo sapiens) (UniProt P08173); experiment: compounds altering M4/GIRK thallium flux, either direction, primary screen, M4 allosteric agonist project, cell-based, HEK293 M4/GIRK, BTC-AM (AID 625); conditions: at 10 µM, actives lie on both sides;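 also: thallium influx through GIRK channels coupled to M4 in HEK293 cells with BTC-AM dye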
Method in brief: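 Material: M4/GIRK1/GIRK2 stable HEK293 cell line. Medium: pH 7.3 thallium assay buffer. Dosing: single compound concentration, 10 µM final. Schedule: 1 h dye loading, 2 min kinetic read. Measured by: kinetic fluorescence with BTC-AM dye. Read-out: post-addition slope, 15–24 s, of baseline-normalized fluorescence. Benchmarks: carbachol and DMSO controls.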

[8] = inhibitors of larval lipid processing in zebrafish, primary screen, whole organism, PED6 fluorescence, gall bladder and intestine (AID 686;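 active = a full or partial loss of lipid-probe fluorescence in the fish gall bladder, intestine or both, judged by eye; inactive = no fluorescence loss, or compound toxic to the fish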;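 also: larvae 5 to 7 days old with five fish per well; signal comes from phospholipase A2 cleavage of quenched PED6 carried via bile; overnight exposure to compound and PED6 before scoring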); conditions: Zebrafish larvae PED6 lipid processing, fluorescence scoring; screened at 20 µM (by protocol)
Method in brief: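 System: live zebrafish larvae aged 5-7 days, whole organism; measure: graded gall bladder and intestinal fluorescence inhibition per well; incubation: overnight exposure; reagent: ingested quenched lipid PED6 at 100 nM; signal: By-eye fluorescence microscopy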

[9] = inhibitors of Chlamydomonas gravitaxis, primary screen, whole organism, Chlamydomonas reinhardtii, WT vs cilia-less mutant, absorbance, 96-well (AID 463189;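 active = inhibition at or above 50% relative to wild type and mutant plate controls; inactive = inhibition below 50%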;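 also: 0% = wild type cc124 cells in DMSO and 100% = ciliumless bld1 mutant cells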); conditions: OD600 absorbance, 2 days, at 10 µM, stronger effect = higher value
[10] = measured here: cell density z-score
[11] = measured here: nuclear c-Myc green intensity z-score
[12] = measured here: nuclear pErk red intensity z-score, stronger effect = higher value

Chain of Muscarinic acetylcholine receptor M4 (Homo sapiens) (P08173 whole entry, looked up): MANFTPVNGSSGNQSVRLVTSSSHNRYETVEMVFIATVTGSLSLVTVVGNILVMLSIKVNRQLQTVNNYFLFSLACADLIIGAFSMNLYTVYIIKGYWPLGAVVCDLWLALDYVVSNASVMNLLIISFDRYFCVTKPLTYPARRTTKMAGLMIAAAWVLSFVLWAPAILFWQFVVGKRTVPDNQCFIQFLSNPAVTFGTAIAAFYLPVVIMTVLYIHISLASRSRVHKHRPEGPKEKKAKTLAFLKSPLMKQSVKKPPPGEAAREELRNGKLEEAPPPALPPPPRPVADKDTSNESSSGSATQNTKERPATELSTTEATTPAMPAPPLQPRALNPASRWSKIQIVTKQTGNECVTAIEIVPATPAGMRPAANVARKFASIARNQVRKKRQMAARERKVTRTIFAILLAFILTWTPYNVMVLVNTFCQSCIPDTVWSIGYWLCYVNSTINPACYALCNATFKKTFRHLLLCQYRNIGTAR
Chain of Voltage-gated potassium channel subunit beta-2 (Rattus norvegicus) (P62483 whole entry, looked up): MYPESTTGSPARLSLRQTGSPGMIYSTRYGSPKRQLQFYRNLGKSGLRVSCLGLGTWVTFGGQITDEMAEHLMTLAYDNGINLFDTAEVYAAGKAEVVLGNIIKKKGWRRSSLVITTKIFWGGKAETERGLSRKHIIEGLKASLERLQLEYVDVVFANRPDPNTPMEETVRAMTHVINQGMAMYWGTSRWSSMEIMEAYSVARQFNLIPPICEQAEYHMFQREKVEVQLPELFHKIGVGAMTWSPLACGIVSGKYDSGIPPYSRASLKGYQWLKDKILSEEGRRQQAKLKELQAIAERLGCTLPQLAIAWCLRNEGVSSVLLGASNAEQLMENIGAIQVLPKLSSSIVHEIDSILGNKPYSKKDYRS
Chain of Dual specificity protein phosphatase 6 (Homo sapiens) (Q16828 whole entry, looked up): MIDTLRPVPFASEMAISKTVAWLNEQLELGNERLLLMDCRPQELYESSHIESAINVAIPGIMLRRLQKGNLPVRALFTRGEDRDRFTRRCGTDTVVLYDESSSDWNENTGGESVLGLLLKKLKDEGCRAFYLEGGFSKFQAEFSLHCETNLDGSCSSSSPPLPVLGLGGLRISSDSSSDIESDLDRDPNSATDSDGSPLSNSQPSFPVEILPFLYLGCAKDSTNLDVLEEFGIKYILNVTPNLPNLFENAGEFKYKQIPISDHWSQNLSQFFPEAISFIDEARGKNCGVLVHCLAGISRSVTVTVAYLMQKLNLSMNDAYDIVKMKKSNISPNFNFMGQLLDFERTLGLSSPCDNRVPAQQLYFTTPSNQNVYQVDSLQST

| SMILES | cell count [1] | inhibition [1] | inhibition [2] | nuclei count [2] | z-score [3, 10] | z-score [3, 11] | z-score [3, 12] | inhibition [4] | fluorescence slope [5] | NADPH fluorescence slope [6] | fluorescence slope [7] | outcome [8] | inhibition [9] |
| --- | --- | --- | --- | --- | --- | --- | --- | --- | --- | --- | --- | --- | --- |
| N#Cc1ccc(-c2ccc(OCC(O)Cn3nnc4ccccc43)cc2)cc1 (stereo not given) | 528 | -15.6% (inactive) | -19.3% (inactive) | 116% | -2.55 | 0.882 | 0.638 | 5.42% (inactive) | -0.422 (inactive) | -6e-06 (inactive) | 0.00426 (inactive) | inactive | 52.4% (active) |
| C[N+]1(CCNC(=O)/C=N/O)CCCCC1 | 468 | -0.1% (inactive) | -76.5% (inactive) | 147% | -1.04 | 0.313 | 0.488 | -0.624% (inactive) | -0.42 (inactive) | -2.5e-05 (inactive) | 0.00534 (inactive) | inactive | 13.4% (inactive) |
| CCc1c(C)c2cc(Cl)c(O)c(CN3CCCCC3)c2oc1=O | 634 | -3.5% (inactive) | 6.3% (inactive) | 174% | 0.309 | 0.0643 | -0.532 | -10.6% (inactive) | -0.0112 (inactive) | -2.8e-08 (inactive) | 0.00604 (inactive) | inactive | -1.88% (inactive) |
| COc1ccc(CC(=O)OCN2C(=O)c3ccccc3C2=O)cc1 | 518 | -10.2% (inactive) | -70.2% (inactive) | 138% | 0.489 | -1.2 | -0.603 | 11.9% (inactive) | -0.359 (inactive) | -1.7e-05 (inactive) | 0.00563 (inactive) | inactive | 20.5% (inactive) |
| CC1(C)Cc2c(C#N)c(SCCOc3ccccc3)nc(N3CCOCC3)c2CO1 | 387 | -7.4% (inactive) | -56.3% (inactive) | 82.1% | -1.25 | 1.29 | 1.84 | 5.42% (inactive) | -0.415 (inactive) | -3.7e-05 (inactive) | 0.00791 (inactive) | inactive | 25.7% (inactive) |
| Cc1cc(=O)oc(C)c1C(=O)NCC1CCCO1 (stereo not given) | 606 | 9.1% (inactive) | -24.6% (inactive) | 123% | 0.0605 | 0.0774 | 0.0396 | 5.35% (inactive) | -0.441 (inactive) | -4.3e-05 (inactive) | 0.00527 (inactive) | inactive | 5.07% (inactive) |
| N#Cc1c(N)nc(SCC(=O)NCc2ccc3c(c2)OCO3)c(C#N)c1-c1cccs1 | 577 | -0.3% (inactive) | 53.2% (inactive) | 115% | 0.98 | 1.31 | -0.212 | 6.04% (inactive) | -0.493 (inactive) | -6.7e-05 (inactive) | 0.00636 (inactive) | inactive | -14% (inactive) |
| CCOC(=O)C1=Nc2ccccc2C1=[N+]=[N-] | 714 | -2.2% (inactive) | 6.6% (inactive) | 179% | -0.487 | 0.636 | 1.84 | -5.95% (inactive) | -0.477 (inactive) | -4.9e-05 (inactive) | 0.00733 (inactive) | inactive | 152% (active) |
| CN(C)CCCN1C(=O)C(=O)/C(=C(/O)c2ccccc2)C1c1ccccn1 (stereo not given) | 473 | -8.2% (inactive) | -97.3% (inactive) | 158% | 1.03 | -1.2 | 0.352 | 1.04% (inactive) | -0.486 (inactive) | -6.1e-05 (inactive) | 0.00459 (inactive) | inactive | 10.1% (inactive) |
| C=CCN(C(=O)CCC(=O)O)C1CC(=O)N(c2ccc(OC)cc2)C1=O (stereo not given) | 549 | 0.4% (inactive) | 17.4% (inactive) | 97.5% | 1.91 | 0.0386 | -1.01 | 14.7% (inactive) | -0.482 (inactive) | -3.4e-05 (inactive) | 0.005 (inactive) | inactive | -19.1% (inactive) |
| CCCOC(=O)CSC1=C(C#N)C(c2ccc3c(c2)OCO3)CC(=O)N1 (stereo not given) | 674 | -6.1% (inactive) | -91.1% (inactive) | 161% | 0.796 | -0.679 | -1.26 | -7.86% (inactive) | -0.487 (inactive) | -6.2e-05 (inactive) | 0.00536 (inactive) | inactive | 6.85% (inactive) |
| COc1cccc(Cn2c(NCc3ccccn3)nc3c2c(=O)n(C)c(=O)n3C)c1 | 694 | -20.9% (inactive) | -199% (inactive) | 189% | 0.955 | -1.34 | -0.0315 | 17.8% (inactive) | -0.5 (inactive) | -7.9e-05 (inactive) | 0.00592 (inactive) | inactive | 4.17% (inactive) |
| Cn1c(NCC(O)c2ccccc2)nc2c1c(=O)n(Cc1ccc(Cl)cc1)c(=O)n2C (stereo not given) | 676 | 8.4% (inactive) | -18% (inactive) | 103% | -0.206 | 0.674 | -0.257 | -9.53% (inactive) | -0.423 (inactive) | -4.1e-05 (inactive) | 0.00426 (inactive) | inactive | 8.04% (inactive) |
| C=CCNc1nc(N2CCOCC2)c(C#N)c2c1CN(C)CC2 | 600 | -5.7% (inactive) | -83.6% (inactive) | 138% | 0.63 | -0.71 | 0.0349 | 9.07% (inactive) | -0.417 (inactive) | -9.1e-05 (inactive) | 0.00406 (inactive) | inactive | 1.91% (inactive) |
| COC(=O)NCC12CC3CC(C1)CC(CNC(=O)OC)(C3)C2 | 541 | 2.3% (inactive) | -75% (inactive) | 122% | 0.785 | 1.4 | -1.34 | 5.42% (inactive) | -0.467 (inactive) | -0.0001 (inactive) | 0.00455 (inactive) | inactive | -5.97% (inactive) |
| C=CCNc1nc(C)nc(OC)n1 | 634 | -0.1% (inactive) | 69.9% (active) | 85.8% | -3.44 | 2.82 | 1.07 | 14.7% (inactive) | -0.481 (inactive) | -4.7e-05 (inactive) | 0.00536 (inactive) | inactive | -10.1% (inactive) |
| Cc1sc(-n2c(C)cc(/C=N/n3cnnc3)c2C)c(C#N)c1C | 408 | 1.9% (inactive) | 29.3% (inactive) | 85.2% | -1.21 | -0.424 | 0.842 | 3.56% (inactive) | -0.546 (inactive) | -9.2e-05 (inactive) | 0.00473 (inactive) | inactive | 14% (inactive) |
| Cn1c(NCc2ccccc2)nc2c1c(=O)n(Cc1ccc(Br)cc1)c(=O)n2C | 696 | -21.9% (inactive) | -78.3% (inactive) | 171% | 0.333 | 0.526 | 0.876 | 13.9% (inactive) | -0.47 (inactive) | -5.2e-05 (inactive) | 0.00559 (inactive) | inactive | 36.1% (inactive) |
| Cn1c(=O)c2c(nc(NCc3ccco3)n2CCc2ccccc2)n(C)c1=O | 605 | 6% (inactive) | -74.4% (inactive) | 121% | -0.322 | -0.952 | 1.19 | 1.98% (inactive) | -0.524 (inactive) | -6e-05 (inactive) | 0.00721 (inactive) | inactive | 33.1% (inactive) |
| CCc1nc2n[nH]c(N)c2c2c1CSC(C)(C)C2 | 644 | -0.8% (inactive) | -44.1% (inactive) | 168% | -1.43 | 0.647 | 2.27 | -15% (inactive) | -0.458 (inactive) | -5.1e-05 (inactive) | 0.00446 (inactive) | inactive | 12.1% (inactive) |
